Measurements of several laboratories.
Protocols differ between the studies behind these lines.
Target: Serine/threonine-protein kinase BRSK1 (BRSK1, Homo sapiens, UniProt Q8TDC3)
Sequence (Q8TDC3 1-778, as in one of the studies): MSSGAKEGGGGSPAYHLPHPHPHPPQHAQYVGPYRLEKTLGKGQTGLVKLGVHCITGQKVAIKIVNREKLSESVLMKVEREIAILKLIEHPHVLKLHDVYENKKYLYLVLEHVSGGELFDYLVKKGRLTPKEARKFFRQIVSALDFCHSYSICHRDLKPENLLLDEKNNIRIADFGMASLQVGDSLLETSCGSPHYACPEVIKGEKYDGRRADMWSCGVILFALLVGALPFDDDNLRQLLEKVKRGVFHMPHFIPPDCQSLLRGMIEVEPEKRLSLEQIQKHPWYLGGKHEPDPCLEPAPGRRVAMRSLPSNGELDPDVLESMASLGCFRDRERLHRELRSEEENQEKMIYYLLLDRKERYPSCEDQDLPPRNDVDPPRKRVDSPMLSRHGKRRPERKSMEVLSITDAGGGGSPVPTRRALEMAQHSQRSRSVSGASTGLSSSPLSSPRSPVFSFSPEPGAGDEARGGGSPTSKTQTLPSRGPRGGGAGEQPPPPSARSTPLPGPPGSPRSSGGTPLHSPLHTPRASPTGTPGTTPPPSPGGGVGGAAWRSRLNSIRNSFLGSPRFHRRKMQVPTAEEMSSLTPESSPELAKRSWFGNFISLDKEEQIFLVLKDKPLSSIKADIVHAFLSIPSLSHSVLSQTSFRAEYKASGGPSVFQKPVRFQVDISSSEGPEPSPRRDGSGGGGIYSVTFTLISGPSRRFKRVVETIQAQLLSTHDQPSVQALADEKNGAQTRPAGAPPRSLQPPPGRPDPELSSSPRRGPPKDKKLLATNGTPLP

| SMILES | observed | technique | concentration | remaining binding |
| --- | --- | --- | --- | --- |
| N[C@H]1CCN(c2nccc(-c3cnn4ncccc34)n2)C1 | binding |  | 1 µM | 81% |
| C[C@H](c1cccc(C#N)c1)n1cc(Cl)cc(C(N)=O)c1=N | cell-free assay | competition with immobilised ligand | 1 µM | 68% |
| FC(F)(F)Oc1cccc(-c2cnc3ccc(-c4ccncc4)nn23)c1 | cell-free assay | competition with immobilised ligand | 5 µM | 85% |
| CN(c1ccnc(CNc2nc(Nc3ccc4c(c3)CC(=O)N4)ncc2C(F)(F)F)n1)S(C)(=O)=O | cell-free assay | competition with immobilised ligand | 1 µM | 43% |
| c1cnn2ncc(-c3ccnc(N4CCC45COC5)n3)c2c1 | binding |  | 1 µM | 82% |
| O=C(NCCCN1CCOCC1)c1ccc(Nc2nccc(-c3cc4ccccc4s3)n2)cc1 | binding | competition with immobilised ligand | 1 µM | 70% |
| CN(C)c1ncc(F)c(-c2cnn3ncccc23)n1 | binding |  | 1 µM | 87% |
| c1cncc(-c2cccc(Nc3nccc(NC4CCCCC4)n3)c2)c1 | binding | competition with immobilised ligand | 10 µM | 84% |
| CN(CCCC(F)(F)F)c1nccc(-c2cnn3ncccc23)n1 | binding |  | 1 µM | 100% |
| Cc1c(NC(=O)c2cc(C(N)=O)nc3cc(F)ccc23)c(C(F)(F)F)nn1Cc1ccc(C#N)cc1 | cell-free assay | competition with immobilised ligand | 1 µM | 100% |
| COc1ncc2cc3ccccc3nc2c1C#N | cell-free assay | competition with immobilised ligand | 5 µM | 89% |
| O=C(c1ccc(Nc2ncc(Cl)c(-c3ccc(Cl)s3)n2)cc1)N1CCC(N2CCCC2)CC1 | binding | competition with immobilised ligand | 1 µM | 57% |
| COc1cc(-c2cn(C3CCc4ccccc4N(CC(F)(F)F)C3=O)nn2)ccc1-n1ccc(C)n1 (stereo not shown) | cell-free assay | competition with immobilised ligand | 1 µM | 81% |
| CN(C)c1nccc(-c2cnc3ncccn23)n1 | binding |  | 1 µM | 100% |
| CC(=O)c1c(NS(C)(=O)=O)c2cc(-c3ccc(Cl)cc3)c(-c3ccc(Cl)cc3Cl)nc2n(C)c1=O | cell-free assay | competition with immobilised ligand | 1 µM | 99% |
| CNC(=O)[C@@H]1CC[C@@H](n2c(-c3ccc4cnccc4c3)nc3ccc(C(=O)NCc4cccc(C(N)=O)c4)cc32)C1 | binding | competition with immobilised ligand | 1 µM | 100% |
| C[C@H]1CCN(c2nccc(-c3cnn4ncccc34)n2)C1 | binding |  | 1 µM | 98% |
| CO[C@@H](C)c1c(Nc2ccc([C@@H](N(C)C(=O)C3CCS(=O)(=O)CC3)C(F)(F)F)cc2)cnc2cc(Cl)nn12 | cell-free assay | competition with immobilised ligand | 1 µM | 93% |
| Cc1cnc(Nc2ccc(C(=O)N3CCC(N4CCCC4)CC3)cc2)nc1-c1cc2ccccc2s1 | binding | competition with immobilised ligand | 1 µM | 100% |
| Cc1cnn2ncc(-c3ccnc(N(C)C)n3)c2c1 | binding |  | 1 µM | 81% |
| COc1cnc(Nc2cccc(S(N)(=O)=O)c2)nc1N1CCN(c2ccccc2)CC1 | binding | competition with immobilised ligand | 1 µM | 96% |
| O=C(NCC1CCOCC1)c1n[nH]cc1NC(=O)c1c(F)cccc1F | binding | competition with immobilised ligand | 1 µM | 100% |
